Reference: paper PMC9279713 (Acta Pharmaceutica Sinica. B, 2021)

How the values were obtained:
HCT116 and CT26 cells = experiment: Immunogenic cell death: immunofluorescence of CRT and HMGB1; type: cell-based; settings: 100 nmol/L
[1] = system: CT26, HCT116 and SW620 cells; experiment: Western blotting of HIF-1α, PD-L1, HMGA1, p-Erk and p-Akt expression; type: cell-based
Outline: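 Cells were exposed to a range of test compound concentrations and then lysed in RIPA buffer containing 1% protease and 2% phosphatase inhibitors. Total lysate (20 μg protein per lane) was run on SDS-PAGE and transferred to PVDF. Membranes were blocked in 5% milk/TBST, incubated with primary antibodies overnight at 4 °C, then with an HRP-labelled secondary antibody for 2 h at room temperature.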

Substance: deoxybouvardin [RA-V]
- ICD effect: pre-apoptotic CRT exposure to membrane surface (HCT116 and CT26 cells): failed to elicit significant pre-apoptotic CRT exposure
- HMGA1 expression ([1]; CT26, HCT116 and SW620 cells): inhibited significantly
- p-Akt and p-Erk expression ([1]; CT26, HCT116 and SW620 cells): decreased
- PD-L1 expression ([1]; CT26 cells, different concentrations): down-regulated PD-L1 expression remarkably
